For test [1], the system named is Calf thymus DNA. Briefly: CT-DNA binding required to produce a 50% drop in fluorescence of DNA-bound ethidium. Conditions: Bos taurus. In kind it is nucleic-acid assay. An outline of the steps:
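Ethidium displacement from calf thymus DNA in 10 mM Na2HPO4, 10 mM NaH2PO4, 1 mM EDTA, pH 7.0, containing 1.26 μM ethidium bromide and 1 μM CT-DNA. Drug added serially from ~5 mM DMSO stock; 20 °C; fluorescence excitation 546 nm, emission 595 nm. C50 = drug concentration lowering DNA-bound ethidium fluorescence by 50%, mean of three determinations.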

The test system of test [2] is HT-29. Description: In vitro cytotoxic potency against HT-29 (human colon adenocarcinoma) cell line. In kind it is functional, cell-based.

One may read the IC50 as the midpoint of a concentration-inhibition curve. The low end stands for greater potency in that assay, the high end for weaker potency in that assay. As for `CN(C)CCCn1c(=O)c2ccc3c4c(nn3CCN(C)C)c3ccccc3n(c1=O)c24`, the C50 in test [1] was 0.12 µM. This compound registered an IC50 in test [2] of 37 nM.

Consider `CN(C)CCn1c(=O)c2ccc3c4c(nn3CCN3CCCC3)c3ccccc3n(c1=O)c24`, for which, in test [1], the C50 amounted to 0.049 µM. Further, 9.2 nM corresponded to half-maximal inhibition in test [2] (IC50).

In the case of `CN(C)CCn1c(=O)c2ccc3c4c(nn3CCN3CCCCC3)c3cc(N)ccc3n(c1=O)c24`, the C50 in test [1] came out at 0.006 µM. The compound also registered an IC50 in test [2] of 0.17 nM.

In test [1], `CN(C)CCCn1nc2c3cc(O)ccc3n3c(=O)n(CCN(C)C)c(=O)c4ccc1c2c43` showed a C50 of 0.0066 µM. Moreover, in test [2], it took 61 nM to reach half-maximal inhibition (IC50).

`O=C1c2c(O)ccc(O)c2C(=O)c2c(NCCNCCO)ccc(NCCNCCO)c21` returned a C50 in test [1] of 0.037 µM.

As for `CN(C)CCn1c(=O)c2ccc3c4c(nn3CCN3CCCC3)c3cc([N+](=O)[O-])ccc3n(c1=O)c24`, the C50 in test [1] came out at 0.048 µM. This compound also came in with an IC50 in test [2] of 1.4 nM.

In test [1], `CN(C)CCCn1nc2c3ccccc3n3c(=O)n(CCN(C)C)c(=O)c4ccc1c2c43` gave a C50 of 0.12 µM. Further, the IC50 in test [2] amounted to 68 nM.

Take `CN(C)CCn1c(=O)c2ccc3c4c(nn3CCN3CCCCC3)c3cc([N+](=O)[O-])ccc3n(c1=O)c24`: in test [1], the C50 came to 0.01 µM. Also, inhibition in test [2] was half-maximal at 0.21 nM (IC50).

As to `CN(C)CCn1c(=O)c2ccc3c4c(nn3CCN3CCCCC3)c3ccccc3n(c1=O)c24`, in test [1], the C50 is 0.05 µM. Also, the IC50 in test [2] amounted to 4.1 nM.

As for `CN(C)CCCn1c(=O)c2ccc3c4c(nn3CCCN(C)C)c3ccccc3n(c1=O)c24`, the C50 in test [1] was 0.56 µM. The compound further gave an IC50 in test [2] of 135 nM.

In the case of `CCN(CC)CCn1c(=O)c2ccc3c4c(nn3CCN(CC)CC)c3ccccc3n(c1=O)c24`, the C50 in test [1] came to 0.051 µM. In test [2], this compound displayed an IC50 of 29 nM.

In test [1], `COc1ccc2c(c1)c1nn(CCN3CCCC3)c3ccc4c(=O)n(CCN(C)C)c(=O)n2c4c13` came in with a C50 of 0.065 µM. Besides, half-maximal inhibition in test [2] (IC50) was put at 0.17 nM.

In test [1], `COc1ccc2c(c1)c1nn(CCCN(C)C)c3ccc4c(=O)n(CCN(C)C)c(=O)n2c4c13` yielded a C50 of 0.037 µM. This compound also had a concentration for half-maximal inhibition (IC50) in test [2] of 37 nM.
